In article PMC4179762 (Drug Design, Development and Therapy, 2014):

How the values were obtained:
[1] = molecular target: T1, hH3R (Homo sapiens, UniProt Q9Y5N1); assay: hH3R radioligand competition binding assay
Method in brief: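 HEK-293 membranes stably expressing hH3R, sonicated at 4°C, in 12.5 mM MgCl2/100 mM NaCl/75 mM Tris-HCl pH 7.4; 20–25 μg/well. […] Unlabeled histamine defined non-specific binding. PEI-treated GF/B filtration, scintillation counting, nonlinear fit; Ki by Cheng–Prusoff.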

[2] = molecular target: T2, hH4R (Homo sapiens, UniProt Q9H3N8); assay: Metric analyses; conditions: LELP=clogP/LE
[3] = molecular target: T2, hH4R; assay: hH4R radioligand competition binding assay; conditions: compared to compound 3
Method in brief: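 Sf9 membranes co-expressing hH4R with Gαi2 and Gβ1γ2, pelleted (16,000 g, 10 min, 4°C) into 12.5 mM MgCl2/1 mM EDTA/75 mM Tris-HCl pH 7.4; 35 μg/well. Incubated 60 min, 25°C, shaking, with 10 nM [3H]histamine and seven test concentrations (0.1 nM–100 μM), triplicate. Non-specific binding with 100 μM histamine. PEI-treated GF/B filtration, scintillation counting; Ki by Cheng–Prusoff.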

[4] = molecular target: T1, hH3R; assay: Metric analyses; conditions: LELP=clogP/LE
[5] = molecular target: T1, hH3R; assay: hH3R saturation binding experiments with [3H]Nα-methylhistamine

T1 sequence (Q9Y5N1 whole entry): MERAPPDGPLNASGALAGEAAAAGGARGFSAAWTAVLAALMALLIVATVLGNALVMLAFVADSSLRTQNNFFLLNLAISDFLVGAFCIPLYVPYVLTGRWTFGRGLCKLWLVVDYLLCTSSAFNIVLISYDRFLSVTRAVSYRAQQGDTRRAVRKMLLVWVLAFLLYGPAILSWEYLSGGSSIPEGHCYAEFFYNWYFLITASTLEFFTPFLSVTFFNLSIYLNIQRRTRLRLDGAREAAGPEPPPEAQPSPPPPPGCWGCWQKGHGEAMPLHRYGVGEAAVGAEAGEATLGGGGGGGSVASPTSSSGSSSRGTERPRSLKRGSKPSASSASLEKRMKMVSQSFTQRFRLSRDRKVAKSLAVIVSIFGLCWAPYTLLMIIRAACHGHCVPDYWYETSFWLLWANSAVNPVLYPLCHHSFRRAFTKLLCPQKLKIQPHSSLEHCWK

Row | Compound | LELP (hH4R) [2] | LELP (hH3R) [4] | other results
1 | CN1CCN(c2cc(Nc3ccc(OCCCN4CCCCC4)cc3)nc(N)n2)CC1 [Compound 3, 6-(4-methylpiperazin-1-yl)-N^4-(4-(3-(piperidin-1-yl)propoxy)phenyl)pyrimidin-2,4-diamine] | 15.17 |  | fold increased affinity for hH3R ([1]; vs compound 2): 49 ×
2 | CNCCc1cnc[nH]1 [[^3H] N^α-MeHA, [^3H]N^α-methylhistamine] |  |  | Kd ([5]; read-out: Kd value of radioligand at hH3R, HEK-293 membranes): 2.98 nM
3 | [3H]CNCCc1cnc[nH]1 [[^3H] N^α-MeHA, [^3H]N^α-methylhistamine] |  |  | pKd of radioligand at hH3R ([5]; HEK-293 membranes): 8.53±0.01

Second part, led by results:

Row | LELP (hH4R) [2] | LELP (hH3R) [4] | Compound | other results
4 | 13.11 |  | 6-(4-methylpiperazin-1-yl)-N-(4-(3-(piperidin-1-yl)propoxy)benzyl)pyrimidin-2,4-diamine [Compound 4] | fold weaker affinity for hH3Rs ([1]; compared to compound 3): ~5 ×; fold higher affinity for hH4Rs [3]: 3 ×
5 | 23.57 | 12.79 | c1ccc(CNc2ccnc(Nc3ccc(OCCCN4CCCCC4)cc3)n2)cc1 [Compound 5, N^4-benzyl-N^2-(4-(3-(piperidin-1-yl)propoxy)phenyl)pyrimidin-2,4-diamine] | Ratio hH4R/hH3R ([1]; receptor subtype selectivity, Ki hH4R / Ki hH3R): more than 6,500
6 | 17.82 | 13.55 | CN1CCN(CCCOc2ccc(Nc3nccc(NCc4ccccc4)n3)cc2)CC1 [Compound 6, N^4-benzyl-N^2-(4-(3-(4-methylpiperazin-1-yl)propoxy)phenyl)pyrimidin-2,4-diamine] | 
